Assay results as given in ChEMBL document CHEMBL3792361, “Design and Synthesis of Benzimidazoles As Novel Corticotropin-Releasing Factor 1 Receptor Antagonists” (J Med Chem, 2016).
pIC50: −log10 of the molar value. ≈ marks a conversion by molar mass, not a printed value. Calls of active or inactive are those of the source. The rule behind the calls is not given here.

Assays:
[1] = Octanol-water partition co-efficient, log D of the compound at pH 7.4 by HPLC analysis; assay type: physicochemical
[2] = target: T1, Corticotropin-releasing factor receptor 1 (Homo sapiens, UniProt P34998); test: Displacement of [125I]-CRF from human CRF1 receptor expressed in CHO cellular membrane fraction after 1.5 hrs by liquid scintillation counting method; assay type: cell-based
T1 sequence (P34998 whole entry): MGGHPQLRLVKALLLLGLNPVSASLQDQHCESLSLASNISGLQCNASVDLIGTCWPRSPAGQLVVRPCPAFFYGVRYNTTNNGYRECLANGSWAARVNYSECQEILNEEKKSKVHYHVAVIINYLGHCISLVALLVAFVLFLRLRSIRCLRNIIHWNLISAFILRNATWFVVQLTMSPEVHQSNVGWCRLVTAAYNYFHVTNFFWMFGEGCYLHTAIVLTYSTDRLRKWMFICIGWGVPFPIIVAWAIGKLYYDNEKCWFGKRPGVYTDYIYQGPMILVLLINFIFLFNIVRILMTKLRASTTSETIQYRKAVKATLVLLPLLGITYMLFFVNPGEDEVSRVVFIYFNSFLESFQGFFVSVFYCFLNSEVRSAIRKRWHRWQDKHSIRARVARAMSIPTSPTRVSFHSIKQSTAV

[3] = Cytotoxicity against human HepG2 cells assessed as rate of ATP content at 30 uM after 1 day by ATPLite-M assay relative to control; assay type: cell-based; conditions: read-out: Activity
[4] = tested on: Mus musculus; test: Ex vivo inhibition of [125I]-CRF binding to CRF1 receptor in mouse frontal cortex at 60 mg/kg, po after 1 hr by gamma scintillation counting method; assay type: functional
Method in brief: (§1)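 Compound suspended in 0.5% methyl cellulose in water and dosed orally (10 mL/kg), 5 mice/group. Incubated with 100 pM ovine 125I-CRF at rt for 2 h, then GF/C filtration.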

[5] = Solubility of the compound in pH 6.8 phosphate buffer with bile acid by HPLC analysis; assay type: physicochemical
Method in brief: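 DMSO stock of compound added to pH 6.8 phosphate buffer containing bile acid. After incubation, precipitate removed by filter-plate filtration; dissolved compound in filtrate quantified by HPLC.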

[6] = target: T2, Corticotropin-releasing factor receptor 2 (Homo sapiens) (UniProt Q13324); test: Binding affinity to human CRF2beta receptor up to 10 uM
T2 sequence (whole entry): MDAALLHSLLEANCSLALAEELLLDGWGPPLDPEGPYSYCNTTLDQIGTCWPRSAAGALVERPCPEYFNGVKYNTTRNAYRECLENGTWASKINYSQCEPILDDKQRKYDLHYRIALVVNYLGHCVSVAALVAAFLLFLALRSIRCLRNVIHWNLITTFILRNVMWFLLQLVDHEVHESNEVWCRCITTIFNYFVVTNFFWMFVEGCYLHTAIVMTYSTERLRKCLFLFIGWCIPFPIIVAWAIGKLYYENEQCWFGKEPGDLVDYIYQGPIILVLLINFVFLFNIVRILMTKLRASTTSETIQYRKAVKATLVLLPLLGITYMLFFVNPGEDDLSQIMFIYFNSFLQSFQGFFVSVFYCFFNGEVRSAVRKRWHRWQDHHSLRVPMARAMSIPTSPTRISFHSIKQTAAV

[7] = tested on: Mus musculus; test: Ex vivo inhibition of [125I]-CRF binding to CRF1 receptor in mouse olfactory bulb at 60 mg/kg, po after 1 hr by gamma scintillation counting method; assay type: functional; method in brief: as §1
[8] = tested on: Mus musculus; test: Ex vivo inhibition of [125I]-CRF binding to CRF1 receptor in mouse pituitary gland at 60 mg/kg, po after 1 hr by gamma scintillation counting method; assay type: functional; method in brief: as §1
[9] = tested on: Mus musculus; test: Suppression of stress-induced activation of hypothalamus-pituitary-adrenocortical axis in mouse assessed as reduction of plasma ATCH level at 60 mg/kg, po after 1 hr by immunoradiometric assay; assay type: functional, organism-based
Method in brief: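 Mice dosed orally with compound suspended in 0.5% methyl cellulose (10 mL/kg) 1 h before test. PBS given icv (5 µL/mouse); blood taken by decapitation 0.5 h later. Plasma separated by centrifugation at 4°C; ACTH measured by immunoradiometric assay. Mean ± SEM, n = 10, Dunnett's test vs vehicle.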

[10] = target: T2, Corticotropin-releasing factor receptor 2 (Homo sapiens); test: Binding affinity to human CRF2alpha receptor up to 10 uM
[11] = tested on: Mus musculus; test: Ex vivo inhibition of [125I]-CRF binding to CRF1 receptor in mouse olfactory bulb at 20 mg/kg, po after 1 hr by gamma scintillation counting method; assay type: functional; method in brief: as §1
[12] = tested on: Mus musculus; test: Ex vivo inhibition of [125I]-CRF binding to CRF1 receptor in mouse pituitary gland at 20 mg/kg, po after 1 hr by gamma scintillation counting method; assay type: functional; method in brief: as §1
[13] = tested on: Mus musculus; test: Ex vivo inhibition of [125I]-CRF binding to CRF1 receptor in mouse frontal cortex at 20 mg/kg, po after 1 hr by gamma scintillation counting method; assay type: functional; method in brief: as §1

For `CCCN(CCC)c1cccc2nc(Nc3c(C)cc(Br)cc3OC)n(C)c12`, the logD [1] was 5.39, the pIC50 [2] was 7.92 and the viability at 24 h, 30 µM [3] was 82%.

`CCCN(CCC)c1cccc2nc(Nc3c(C)cc(C)cc3C)n(-c3ccccc3)c12` showed a logD [1] of 6.31, a pIC50 [2] of 5.66 and a viability at 24 h, 30 µM [3] of 32%.

Compound `CCN(CC)c1ccc(C)c2nc(Nc3c(C)cc(Cl)cc3OC)n(C)c12` has a pIC50 [2] of 8.12 and a viability at 24 h, 30 µM [3] of 72%.

With `CCCN(CCC)c1cccc2nc(Nc3c(C)cc(C)cc3C)[nH]c12` the pIC50 [2] was 5.60 and the viability at 24 h, 30 µM [3] was 41%.

Compound `CCCCN(CCCC)c1cccc2nc(Nc3c(C)cc(Br)cc3OC)n(C)c12` has a pIC50 [2] of 7.85 and a viability at 24 h, 30 µM [3] of 90%.

For `CCN(CC)c1ccc(-c2ccccc2)c2nc(Nc3c(C)cc(Cl)cc3OC)n(C)c12`, the pIC50 [2] was under 5.00 and the viability at 24 h, 30 µM [3] was 92%.

Work on `CCN(CC)c1ccc(Cl)c2nc(Nc3c(C)cc(Cl)cc3OC)n(C)c12` yielded a viability at 24 h, 30 µM [3] of 76%.

Work on `CCCN(CCC)c1cccc2nc(Nc3c(C)cc(C)cc3C)sc12` yielded a pIC50 [2] of 7.11 and a viability at 24 h, 30 µM [3] of 75%.

`CCCN(CCC)c1cccc2nc(Nc3c(C)cc(C)cc3C)n(C)c12` gave a logD [1] of 5.23, a pIC50 [2] of 7.82 and a viability at 24 h, 30 µM [3] of 89%.

`CCN(CC)c1cccc2nc(Nc3c(C)cc(Br)cc3OC)n(C)c12` gave a pIC50 [2] of 7.89 and a viability at 24 h, 30 µM [3] of 93%.

`CCCN(CCC)c1ccc(C#N)c2nc(Nc3c(C)cc(Cl)cc3OC)n(C)c12` showed a pIC50 [2] of 7.85 and a viability at 24 h, 30 µM [3] of 83%.

`CCN(CC)c1ccc(OC)c2nc(Nc3c(C)cc(Cl)cc3OC)n(C)c12` gave a pIC50 [2] of 7.89 and a viability at 24 h, 30 µM [3] of 5%.

`CCN(c1cccc2nc(Nc3c(C)cc(Br)cc3OC)n(C)c12)C(C)C` showed a pIC50 [2] of 7.96 and a viability at 24 h, 30 µM [3] of 87%.

For `CCCN(CCC)c1cccc2nc(Nc3ccc(C)cc3C)n(C)c12`, the pIC50 [2] was 7.08 and the viability at 24 h, 30 µM [3] was 79%.

For `CCCN(CCC)c1ccc(Cl)c2nc(Nc3c(C)cc(Cl)cc3OC)n(C)c12`, the inhibition in vivo at 60 mg/kg [4] was 86%, the solubility [5] was 33 µg/mL (≈ 75.8 µM) and the Activity [6] was “inactive”. The inhibition in vivo at 60 mg/kg [7] was 83%, the inhibition in vivo at 60 mg/kg [8] was 101% and the Activity [9] was “Active”. The Activity [10] was “inactive”.

`CCCN(CCC)c1cccc2nc(Nc3c(C)cc(C)cc3C)n(C(C)C)c12` gave a logD [1] of 5.9, a pIC50 [2] of 7.01 and a viability at 24 h, 30 µM [3] of 10%.

Compound `CCCN(CCC)c1cccc2nc(Nc3c(C)cccc3C)n(C)c12` has a pIC50 [2] of 6.85 and a viability at 24 h, 30 µM [3] of 72%.

Compound `CCCN(CCC)c1c(Cl)ccc2nc(Nc3c(C)cc(Cl)cc3OC)n(C)c12` has a pIC50 [2] of under 5.00 and a viability at 24 h, 30 µM [3] of 86%.

Work on `CCCN(CCC)c1cccc2nc(Nc3c(C)cc(Cl)cc3OC)n(C)c12` yielded a pIC50 [2] of 7.85.

For `CCCN(CCC)c1cccc2nc(Nc3c(C)cc(C)cc3C)oc12`, the pIC50 [2] was 6.00 and the viability at 24 h, 30 µM [3] was 65%.

`CCN(CC)c1ccc(C#N)c2nc(Nc3c(C)cc(Cl)cc3OC)n(C)c12` gave a pIC50 [2] of 7.89 and a viability at 24 h, 30 µM [3] of 81%.

In the case of `CCCN(CCC)c1cccc2nc(Nc3c(C)cc(Cl)cc3C(C)C)n(C)c12`, the logD [1] was 5.96, the pIC50 [2] was 7.66 and the viability at 24 h, 30 µM [3] was 28%.

Work on `COCCN(CCOC)c1cccc2nc(Nc3c(C)cc(Br)cc3OC)n(C)c12` yielded a pIC50 [2] of 7.19 and a viability at 24 h, 30 µM [3] of 92%.

`CCCN(CCC)c1c(Cl)cc(Cl)c2nc(Nc3c(C)cc(Cl)cc3OC)n(C)c12` gave a pIC50 [2] of 6.77 and a viability at 24 h, 30 µM [3] of 72%.

Compound `CCCN(CCC)c1cc(C)nc2c(-c3cnc(N(C)C)cc3C)c(C)nn12` has an inhibition in vivo at 20 mg/kg [11] of 95%, an inhibition in vivo at 20 mg/kg [12] of 98% and an inhibition in vivo at 20 mg/kg [13] of 96%. For the same compound, the viability at 24 h, 30 µM [3] was 51%.
